Bioassay records (PubChem)
A selection follows.
Apaf1 activ: human Apaf-1 activation | activity change, negative = activation, % at 20 µM | Apaf-1 apoptosome caspase-3 activation, DEVD-Rh110 fluorescence; active compounds read low | hit rate 0.31% among 330,000 | AID 489031 | O14727;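 active = activity change at or below -40% at 20 µM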
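System: Reconstituted apoptosome of Apaf-1, cytochrome c, caspase-9, procaspase-3 | Reagent: dATP, cytochrome c, and (Z-DEVD)2-Rh110 caspase-3 substrate | Times: 30 min compound preincubation and 50 min reaction, both room temperature | Detection: Caspase-3-released Rh110 fluorescence, 540 nm emission, 480 nm excitation | Measure: Caspase-3 activity via Apaf-1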
Rh110 act interf: Rh110 signal interference in Apaf-1 activator counter-screen; shares compounds with Apaf1 activ; Rh110 fluorescence interference, quenched caspase reaction, Ex480/Em540; fluorescence interference (activity change), % at 20 µM, hits read low; 980 tested, under 10 active;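 active = mean activity change at or below -40% when tested at 20 µM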
Apaf-1 act conf2: Apaf-1 (human) activation, single-dose confirmed; reconstituted apoptosome caspase-3 activity, DEVD-Rh110 fluorescence; active compounds read low; activity change, negative = activation, % at 20 µM; shares compounds with Apaf1 activ; hit rate 5% among 980;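 active = mean activity change at or below -40%, meaning activation of 40% or more, at 20 µM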
Numbers stand for hits; – = inactive; · = no result given.

SMILES | Apaf1 activ | Rh110 act interf | Apaf-1 act conf2
Cc1c(CCC(C)C)c(=O)n2c([nH]c3ccccc32)c1C#N | – | · | ·
O=C(O)c1cc(O)c2c(c1)[C@H]([C@H]1c3cc(C(=O)O)cc(O)c3C(=O)c3c(O[C@@H]4O[C@H](CO)[C@@H](O)[C@H](O)[C@H]4O)cccc31)c1cccc(OC3O[C@H](CO)[C@@H](O)[C@H](O)[C@H]3O)c1C2=O (stereo not given in full) | – | · | ·
CC(C)(C)NC(=O)CC1C(=O)NCCN1Cc1c(F)cccc1Cl (stereo not given) | -41 | – | –
O=S(=O)(c1ccc2nc(-c3ccco3)c(-c3ccco3)nc2c1)N1CCOCC1 | – | · | ·
CCCCCCCCCCCCCCCC[n+]1cccc2ccccc21 | – | · | ·
COCCn1c(SCC(=O)NNC(=O)c2cc(Cl)ccc2OC)nnc1-c1ccncc1 | – | · | ·
Cc1cc(C)c(C2=CC(c3ccccc3)n3ncnc3N2)cc1C (stereo not given) | -215 | · | ·
C[C@H](CO)N1C[C@H](C)[C@@H](CN(C)Cc2ccc(Cl)c(Cl)c2)Oc2c(NC(=O)Cc3ccccc3)cccc2C1=O | – | · | ·
O=C(c1cccc(S(=O)(=O)NCc2ccccc2)c1)N1CCN(c2cccc(C(F)(F)F)c2)CC1 | – | · | ·
CCCCCCc1cc2cc(-c3nnc(-c4cc(OC)c(OC)c(OC)c4)o3)c(=O)oc2cc1O | – | · | ·
COc1ccc(C)cc1NC(=O)COC(=O)C1COc2ccccc2O1 (stereo not given) | -53 | – | –
Cc1cc(O)c(C(C)C)cc1N=Cc1cc([N+](=O)[O-])ccc1O | – | · | ·
COc1ccccc1CNC(=O)CN1C(=O)NC(c2ccccc2)(c2ccc(C)c(C)c2)C1=O (stereo not given) | – | · | ·
COc1ccc(C2CC(=O)c3cnc(NC(=O)c4ccco4)nc3C2)cc1 (stereo not given) | -138.6 | – | –
O=S(=O)(c1ccc(Br)cc1)N1CCN(c2ccc3nnc(-c4ccccc4)n3n2)CC1 | – | · | ·
CCc1ccccc1OC[C@@H](O)CN[C@H]1CCCc2ccccc21 | – | · | ·
Cn1cc([N+](=O)[O-])c(C(=O)NNC(=O)c2ccc([N+](=O)[O-])cc2Cl)n1 | -160.7 | – | –
CCCN(CC(=O)Nc1ccccc1C)C(=O)C1CCN(c2ncnc3sc(C)c(C)c23)CC1 | – | · | ·
COc1ccc(CN(CCN(C)C)c2ccccn2)cc1 | – | · | ·
COc1ccc(S(=O)(=O)N2CCCCCC2)cc1C(=O)N(C)Cc1c(F)cccc1Cl | – | · | ·
C[C@H](CO)N1C[C@H](C)[C@@H](CN(C)CC2CCCCC2)Oc2c(NC(=O)CCC(F)(F)F)cccc2C1=O | – | · | ·
CCCCN(C)C1=CC2=CC(=C(C#N)C#N)CCC2CC1 (stereo not given) | -76 | -659 | –
O=C(c1ccccc1)[C@@H]1[C@@H](C(=O)c2ccc(F)cc2)[C@@]2(C(=O)Nc3ccccc32)[C@H]2c3ccccc3C=CN12 | – | · | ·
C=CCn1c(N)c(C(=O)Nc2cccc(C)c2)c2nc3ccccc3nc21 | – | · | ·
Cc1ccsc1C=Nc1ccc(O)cc1 | – | · | ·
SMILES | Apaf1 activ | Rh110 act interf | Apaf-1 act conf2
CN(Cc1ccccc1)c1oc(-c2ccco2)nc1C#N | – | · | ·
COc1ccc(C(=O)Nc2ccc(/C(C)=N/NC(=O)c3ccccc3O)cc2)cc1OC | -176 | – | –
C#CCOCCOCCOCCNc1nc(N2CCN(C(=O)CCCCCCCCCCNC(=O)[C@H](CO)n3cc(CCCSC)nn3)CC2)nc(N2CCN(C(=O)CCCCCCCCCCNC(=O)[C@H](CCCN=C(N)N)n3cc(C[C@@H](C)CC)nn3)CC2)n1 | – | · | ·
O=C(CCN1CCN(C(c2ccccc2)c2ccccc2)CC1)N/N=C/c1ccc(O)cc1O | -236 | – | –
COc1ccc(C(=O)Nc2nc3c(s2)Cc2cc(OC)ccc2-3)cc1 | – | · | ·
Cc1nc(SCc2ccccc2)c2oc3ccccc3c2n1 | -159 | – | –
COC(=O)c1c(N)n(CCCN2CCOCC2)c2nc3ccccc3nc12 | -72 | – | –
O=C(N/N=C/c1ccccc1O)C1(O)c2ccccc2-c2ccccc21 | -59.2 | – | –
CC(Nc1cccc2ccccc12)C(=O)N/N=C/c1ccccn1 (stereo not given) | – | · | ·
Cc1cccc(NC(=O)CN2CCN(C(=O)c3oc4c(Cl)cccc4c3C)CC2)c1C | – | · | ·
CCC(CO)Oc1cc(NCc2cccnc2)c2ncn(C(C)C)c2c1 (stereo not given) | – | · | ·
Cc1cc(SCC(=O)N/N=C/c2ccc(O)c(O)c2O)c(C)cc1Br | – | · | ·
CCc1ccc(OCC(=O)N/N=C2\CC(=O)c3ccccc32)cc1 | – | · | ·
CCCCCc1cc(=O)oc2c(C(CCN3CCCC3)c3ccc(N(C)C)cc3)c(OC)cc(OC)c12 (stereo not given) | – | · | ·
COC(=O)c1ccc(COC(=O)CCS(=O)(=O)c2ccc(C)cc2)cc1 | -53 | – | –
c1ccc2c(C[C@@H]3CNCCN3CCC34CC5CC(CC(C5)C3)C4)cccc2c1 | – | · | ·
CCN1/C(=C/C(C)=C/c2sc3ccccc3[n+]2CC)Sc2ccccc21 | – | · | ·
COc1cc(OC)c2c(-c3ccccc3)cc(=O)oc2c1C(CCN1CCOCC1)c1ccc2c(c1)OCO2 (stereo not given) | – | · | ·
C#CCOCCOCCOCCNc1nc(N2CCN(C(=O)CCCCCCCCCCNC(=O)[C@H]([C@@H](C)CC)n3cc(CCCCN=C(N)N)nn3)CC2)nc(N2CCN(C(=O)CCCCCCCCCCNC(=O)[C@H](CCCCN)n3cc(C)nn3)CC2)n1 | – | · | ·
S=c1[nH]nc(-c2ccncc2)n1/N=C/c1cn(-c2ccccc2)nc1-c1ccc(Cl)cc1 | -59 | – | –
